# From ChEMBL document CHEMBL5126600, “Discovery of the First-in-Class G9a/GLP Covalent Inhibitors” (J Med Chem, 2022)
# Experiments:
# [1] = target: T1, Histone-lysine N-methyltransferase EHMT1 (Homo sapiens, UniProt Q9H9B1); assay: Inhibition of human GLP (982 to 1266 residues) using H3 peptide as substrate measured upto 45 mins in presence of SAM cofactor
# T1 sequence (Q9H9B1 whole entry): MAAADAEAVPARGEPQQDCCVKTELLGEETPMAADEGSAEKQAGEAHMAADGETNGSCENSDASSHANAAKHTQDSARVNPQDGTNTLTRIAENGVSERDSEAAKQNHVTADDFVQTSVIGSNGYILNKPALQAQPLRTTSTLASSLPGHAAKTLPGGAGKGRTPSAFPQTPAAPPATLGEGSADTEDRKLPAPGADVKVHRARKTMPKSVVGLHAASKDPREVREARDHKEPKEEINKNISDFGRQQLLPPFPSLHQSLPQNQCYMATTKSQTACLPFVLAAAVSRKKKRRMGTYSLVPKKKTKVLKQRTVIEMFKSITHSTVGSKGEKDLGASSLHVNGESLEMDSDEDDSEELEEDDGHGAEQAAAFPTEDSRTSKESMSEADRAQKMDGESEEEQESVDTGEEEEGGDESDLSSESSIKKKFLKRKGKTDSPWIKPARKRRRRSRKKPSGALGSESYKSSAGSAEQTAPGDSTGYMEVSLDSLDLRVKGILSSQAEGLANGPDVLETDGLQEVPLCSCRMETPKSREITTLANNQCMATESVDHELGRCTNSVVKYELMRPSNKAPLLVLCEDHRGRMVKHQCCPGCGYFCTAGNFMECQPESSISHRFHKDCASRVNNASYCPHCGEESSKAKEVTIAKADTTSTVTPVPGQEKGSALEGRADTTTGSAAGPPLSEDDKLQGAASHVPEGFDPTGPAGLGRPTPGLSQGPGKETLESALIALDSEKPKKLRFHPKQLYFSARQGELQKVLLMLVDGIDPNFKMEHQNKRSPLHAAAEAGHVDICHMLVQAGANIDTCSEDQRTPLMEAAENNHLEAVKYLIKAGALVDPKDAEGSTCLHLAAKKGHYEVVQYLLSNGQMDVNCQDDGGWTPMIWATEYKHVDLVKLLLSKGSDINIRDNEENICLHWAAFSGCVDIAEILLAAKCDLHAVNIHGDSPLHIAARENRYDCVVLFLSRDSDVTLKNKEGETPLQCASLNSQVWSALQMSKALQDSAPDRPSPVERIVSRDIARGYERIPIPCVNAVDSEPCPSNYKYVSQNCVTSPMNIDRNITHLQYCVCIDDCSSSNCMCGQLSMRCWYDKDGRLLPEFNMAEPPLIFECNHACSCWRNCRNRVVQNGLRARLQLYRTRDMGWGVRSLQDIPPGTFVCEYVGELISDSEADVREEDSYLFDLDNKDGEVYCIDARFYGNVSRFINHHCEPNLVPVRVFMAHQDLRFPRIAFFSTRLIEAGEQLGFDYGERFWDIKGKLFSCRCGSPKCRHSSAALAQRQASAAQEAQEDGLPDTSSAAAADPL
# Summary of the method: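 Contracted scintillation proximity assay following 3H-methyl transfer from SAM (1 μM) to H3 peptide (0.05 μM) by G9a or GLP (5 nM each), with preincubation times of 5, 15 or 45 min; four replicates.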
# [2] = target: Histone-lysine N-methyltransferase, H3 lysine-79 specific (Homo sapiens) (UniProt Q8TEK3); assay: Inhibition of N-terminal GST-tagged human DOT1L (1 to 416 residues) expressed in Escherichia coli at 1 uM using 3H-SAM as a substrate relative to control
# Summary of the method: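 Contracted 3H-SAM methyl-transfer scintillation proximity assay against a panel of methyltransferases; compound tested at 1 μM in duplicate; inhibition expressed as percent of control enzyme activity.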
# MDA-MB-231 = assay: Down regulation of H3K9 dimethylation in human MDA-MB-231 cells at 0.2 to 5 uM by Western blot analysis; assay type: functional, cell-based; conditions: dose 0.2-5 µM, time lower […], time upper 72.0 hrs, TDE = time-dependent effect
# [3] = target: T2, Histone-lysine N-methyltransferase EHMT2 (Homo sapiens) (UniProt Q96KQ7); assay: Inhibition of human G9a (913 to 1193 residues) assessed as covalent modification by measuring G9a adduct formation by mass spectrometry; conditions: time <= 120.0 min, TDE = time-dependent effect
# T2 sequence (whole entry): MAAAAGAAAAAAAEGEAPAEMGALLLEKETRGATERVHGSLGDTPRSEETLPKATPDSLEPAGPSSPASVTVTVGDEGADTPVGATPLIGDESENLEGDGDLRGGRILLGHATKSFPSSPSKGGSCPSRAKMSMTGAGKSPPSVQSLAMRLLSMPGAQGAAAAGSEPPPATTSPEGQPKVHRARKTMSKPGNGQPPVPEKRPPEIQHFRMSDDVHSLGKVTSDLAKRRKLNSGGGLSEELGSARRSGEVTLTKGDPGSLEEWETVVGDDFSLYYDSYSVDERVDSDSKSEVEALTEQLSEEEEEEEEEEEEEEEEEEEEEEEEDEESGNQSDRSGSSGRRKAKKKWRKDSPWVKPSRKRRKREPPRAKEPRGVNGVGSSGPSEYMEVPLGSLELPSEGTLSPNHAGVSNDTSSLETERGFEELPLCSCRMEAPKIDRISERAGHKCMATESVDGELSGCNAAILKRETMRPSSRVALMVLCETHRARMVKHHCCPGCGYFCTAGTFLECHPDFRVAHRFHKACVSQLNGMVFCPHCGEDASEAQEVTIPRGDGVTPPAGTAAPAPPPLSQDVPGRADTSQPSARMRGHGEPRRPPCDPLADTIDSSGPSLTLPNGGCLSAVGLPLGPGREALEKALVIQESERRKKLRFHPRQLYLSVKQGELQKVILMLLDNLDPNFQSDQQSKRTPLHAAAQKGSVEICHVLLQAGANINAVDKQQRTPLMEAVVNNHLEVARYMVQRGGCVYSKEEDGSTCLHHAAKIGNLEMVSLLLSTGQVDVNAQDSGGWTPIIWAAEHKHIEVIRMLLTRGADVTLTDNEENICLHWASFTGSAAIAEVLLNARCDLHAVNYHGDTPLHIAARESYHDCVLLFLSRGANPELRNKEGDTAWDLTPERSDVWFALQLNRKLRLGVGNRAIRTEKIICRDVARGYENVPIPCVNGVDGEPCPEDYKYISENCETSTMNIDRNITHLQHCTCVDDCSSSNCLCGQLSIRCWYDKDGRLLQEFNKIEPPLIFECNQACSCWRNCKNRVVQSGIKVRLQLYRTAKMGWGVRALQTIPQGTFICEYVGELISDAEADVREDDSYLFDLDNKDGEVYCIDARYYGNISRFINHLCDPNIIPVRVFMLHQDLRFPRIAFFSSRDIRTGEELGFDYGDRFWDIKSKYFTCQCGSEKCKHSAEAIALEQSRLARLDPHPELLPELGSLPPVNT
# Summary of the method: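 Purified G9a or GLP catalytic domain (5 μM) in 50 mM Tris-HCl pH 7.5, 150 mM NaCl incubated with 50 μM compound or DMSO at room temperature (1 h, or 30 and 60 min in time course); intact mass by ESI LC/MS-TOF; adduct % = adduct/(protein + adduct) × 100.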
# Chain of Histone-lysine N-methyltransferase, H3 lysine-79 specific (Homo sapiens) (Q8TEK3 whole entry, looked up, the tested form may be a part): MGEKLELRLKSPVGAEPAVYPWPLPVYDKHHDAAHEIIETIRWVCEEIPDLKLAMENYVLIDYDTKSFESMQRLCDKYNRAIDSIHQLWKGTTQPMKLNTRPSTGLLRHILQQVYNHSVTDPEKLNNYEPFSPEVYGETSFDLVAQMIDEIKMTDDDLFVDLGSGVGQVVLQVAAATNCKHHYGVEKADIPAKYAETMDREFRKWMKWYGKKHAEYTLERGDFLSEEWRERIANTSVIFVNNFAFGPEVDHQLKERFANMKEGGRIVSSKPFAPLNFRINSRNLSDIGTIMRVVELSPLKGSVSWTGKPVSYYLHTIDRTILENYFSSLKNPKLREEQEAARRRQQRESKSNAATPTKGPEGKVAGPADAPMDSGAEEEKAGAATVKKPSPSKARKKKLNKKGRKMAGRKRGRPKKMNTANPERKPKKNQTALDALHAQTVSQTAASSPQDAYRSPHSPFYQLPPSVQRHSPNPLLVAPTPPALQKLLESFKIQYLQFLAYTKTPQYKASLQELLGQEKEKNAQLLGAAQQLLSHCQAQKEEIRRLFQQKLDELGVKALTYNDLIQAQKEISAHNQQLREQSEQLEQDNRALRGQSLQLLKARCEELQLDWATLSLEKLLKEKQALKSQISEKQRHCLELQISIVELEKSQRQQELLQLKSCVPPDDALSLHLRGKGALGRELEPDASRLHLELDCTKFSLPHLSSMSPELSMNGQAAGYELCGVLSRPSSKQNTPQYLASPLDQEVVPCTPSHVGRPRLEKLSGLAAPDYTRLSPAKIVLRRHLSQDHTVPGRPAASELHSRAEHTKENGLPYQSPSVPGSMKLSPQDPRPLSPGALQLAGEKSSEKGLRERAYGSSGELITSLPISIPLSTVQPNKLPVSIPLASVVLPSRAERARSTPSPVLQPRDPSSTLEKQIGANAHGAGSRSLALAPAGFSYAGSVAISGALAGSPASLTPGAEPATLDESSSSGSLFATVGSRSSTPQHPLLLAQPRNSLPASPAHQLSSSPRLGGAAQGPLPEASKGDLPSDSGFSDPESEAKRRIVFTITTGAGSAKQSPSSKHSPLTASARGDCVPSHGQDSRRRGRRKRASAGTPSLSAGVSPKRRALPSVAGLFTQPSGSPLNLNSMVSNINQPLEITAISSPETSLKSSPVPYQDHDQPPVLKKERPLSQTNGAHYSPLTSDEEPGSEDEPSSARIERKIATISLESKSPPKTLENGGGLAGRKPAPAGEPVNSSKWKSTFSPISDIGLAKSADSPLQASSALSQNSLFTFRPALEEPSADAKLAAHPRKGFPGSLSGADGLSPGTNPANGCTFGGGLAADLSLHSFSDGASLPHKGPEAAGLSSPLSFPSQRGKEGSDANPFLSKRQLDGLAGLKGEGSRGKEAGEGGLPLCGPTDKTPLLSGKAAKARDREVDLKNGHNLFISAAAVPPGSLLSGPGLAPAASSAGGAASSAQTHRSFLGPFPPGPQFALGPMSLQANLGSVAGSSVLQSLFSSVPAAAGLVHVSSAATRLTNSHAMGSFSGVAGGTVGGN
structure (smiles),measurement,setting,value
C=CC(=O)Nc1cc(NC2CCN(C(C)C)CC2)c2cc(OC)c(OCCCN3CCCC3)cc2n1,IC50,[1],140 nM
same,inhibition,[2],< 50%
same,Activity,MDA-MB-231,Tde
same,inhibition,[3],Tde
